Measurements taken from ChEMBL document CHEMBL3112575, “N¹,N¹-Dimethyl-N³-(3-(trifluoromethyl)phenethyl)propane-1,3-diamine, a new lead for the treatment of human African trypanosomiasis” (Eur J Med Chem, 2014).

Test system: Trypanosoma brucei brucei
Assay: Antitrypanosomal activity against bloodstream form of Trypanosoma brucei brucei 427 after 48 hrs by Alamar Blue staining based fluorescence assay
Assay type: functional, organism-based
Details: Trypanosoma brucei, 427, 48 h
Outline: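 Starting inoculum 2×10³ bloodstream-form parasites per well in HMI-9 with 10% FBS, exposed to two-fold serial drug dilutions for 48 h at 37°C, 5% CO₂. Alamar Blue then added, with a further 4 h incubation. Fluorescence read at Ex 544/Em 590. Each plate included drug-free parasite wells and parasite-free, drug-free wells. IC₅₀ from three biological replicates, each the mean of three technical replicates.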

| Structure (SMILES) | IC50 [µM] |
| --- | --- |
| C#CCN(CCCN(C)C)CCc1cc(OC)c(Br)cc1Br | > 8 |
| CN(C)CCCNCc1cc(Br)c(O)c(Br)c1 | > 8 |
| COc1c(Br)cc(CNCCCN(C)C)cc1Br | > 8 |
| CN(C)CCCNCc1cccc(O)c1 | > 8 |
| CN(C)CCCNCc1ccc(O)cc1 | > 8 |
| COc1cccc(CNCCCN(C)C)c1 | > 8 |
| COc1ccc(CNCCCN(C)C)cc1 | > 8 |
| COc1cc(CCNCCCN(C)C)c(Br)cc1Br | 0.3 |
| COc1ccc(Br)c(CCNCCCN(C)C)c1Br | 4 |
| COc1ccc(CCNCCCN(C)C)cc1Br | > 8 |
| COc1ccc(Br)cc1CCNCCCN(C)C | > 8 |
| COc1cccc(CCNCCCN(C)C)c1 | > 8 |
| COc1cc(CCN(CCCN(C)C)C(C)=O)c(Br)cc1Br | > 8 |
| COc1cc(CCNCCCN)c(Br)cc1Br | 2 |
| COc1cc(CCNCCCO)c(Br)cc1Br | > 8 |
| C#CCNCCc1cc(OC)c(Br)cc1Br | > 8 |
| C#CCCNCCc1cc(OC)c(Br)cc1Br | > 8 |
| COc1cc(CCN2CCCC2)c(Br)cc1Br | > 8 |
| CN(C)CCCNCCc1ccc2ccccc2c1 | 4 |
| CN(C)CCCNCCc1cccs1 | > 8 |

| Structure (SMILES) | IC50 [µM] |
| --- | --- |
| CN(C)CCCNC1Cc2ccccc2C1 | > 8 |
| CN(C)CCCNCCc1ccccc1Br | > 8 |
| CN(C)CCCNCCc1cccc(Br)c1 | > 8 |
| CN(C)CCCNCCc1ccc(Br)cc1 | > 8 |
| CN(C)CCCNCCc1ccccc1F | > 8 |
| CN(C)CCCNCCc1cccc(F)c1 | > 8 |
| CN(C)CCCNCCc1ccc(F)cc1 | > 8 |
| CN(C)CCCNCCc1ccccc1Cl | > 8 |
| CN(C)CCCNCCc1cccc(Cl)c1 | 0.7 |
| CN(C)CCCNCCc1ccc(Cl)cc1 | > 8 |
| COc1ccc(CCNCCCN(C)C)cc1Cl | > 8 |
| CN(C)CCCNCCc1ccc(Cl)c(Cl)c1 | > 8 |
| CN(C)CCCNCCc1ccc(Cl)cc1Cl | > 8 |
| CN(C)CCCNCCc1c(Cl)cccc1Cl | > 8 |
| CN(C)CCCNCCc1c(F)cccc1Cl | > 8 |
| CN(C)CCCNCCc1cccc(C(F)(F)F)c1 | 0.5 |
| CN(C)CCCNCc1c(Br)cc(Br)c(O)c1Br | > 8 |
| COc1c(Br)cc(Br)c(CNCCCN(C)C)c1Br | > 8 |
| CN(C)CCCNCc1cc(O)c(Br)cc1Br | 2.2 |
| COc1cc(CNCCCN(C)C)c(Br)cc1Br | 4.6 |
